Reference: PubChem BioAssay AID623993 (Broad Institute, 2012)
Active and inactive are the calls of the source.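 The calls were made as follows: active = inhibitor whose fitted half-maximal dose is at most twice the top valid tested dose; inconclusive = flat curve with partial inhibition, or poor fit; inactive = signal rising, flat near zero, or weaker potency.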

target: PvdQ acyl-homoserine lactone acylase (Pseudomonas aeruginosa LESB58); assay: PvdQ acylase inhibitors, dose response, biochemical, 4-MU laurate fluorescence, dry powder, set 4 (AID 623993); settings: purified PvdQ, 4-MU laurate hydrolysis fluorescence
Procedure, shortened: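 Material: purified Pseudomonas aeruginosa PvdQ acylase enzyme; Buffer or medium: 50 mM Tris pH 8.0, 50 mM NaCl, 0.2 mM TCEP, Triton X-100; Reagent: fluorogenic substrate 4-methylumbelliferone laurate, 0.8 mM final; Times: 30 min preincubation plus 60 min reaction, room temperature; Signal: fluorescence at 0 and 60 min, excitation 303–367 nm, emission 440–460 nm.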

Row | Structure (SMILES) | AC50
1 | N#CC(c1ccc(F)cc1)c1cccc(Cl)n1 (stereo not given) | 108 nM
2 | N#Cc1cccc(C(C#N)c2ccc(F)cc2)n1 (stereo not given) | 140 nM
3 | N#CC1c2ccc(Cl)cc2CCc2cccnc21 (stereo not given) | 3510 nM
4 | COCCOCCC(C#N)c1ccc(Cl)cc1 (stereo not given) | 7070 nM
5 | COCCOCCC(C#N)c1ccc(F)cc1 (stereo not given) | 177 nM
6 | CN(C)CCCC(C#N)c1ccc(Cl)cc1 (stereo not given) | 14500 nM
7 | CCCCC(C#N)c1ccc(F)cc1 (stereo not given) | 412 nM
8 | CCCCC(C#N)c1ccc(Cl)cn1 (stereo not given) | 1630 nM
9 | COCCC(C#N)c1ccc(Cl)cc1 (stereo not given) | 3470 nM
10 | N#CC(c1ccc(Cl)cc1)c1ncccc1Cl (stereo not given) | 3.01 nM
11 | CN(C)CCCC(C#N)c1ccc(F)cc1 (stereo not given) | 273 nM
12 | COCCC(C#N)c1ccc(F)cc1 (stereo not given) | 530 nM
13 | N#CC(c1ccc(C(F)(F)F)c(Cl)n1)c1ccccc1OC(F)(F)F (stereo not given) | 15200 nM
14 | N#CC(c1cccc(Cl)n1)c1ccc(Cl)cc1F (stereo not given) | 7.66 nM
15 | CCCCC(C#N)c1ccc(Cl)cc1 (stereo not given) | 412 nM
16 | N#CC(c1cccc(C(F)(F)F)n1)c1ccc(Cl)cc1F (stereo not given) | < 3 nM
17 | N#CC(c1ccc(Cl)cc1)c1cccc(Cl)n1 (stereo not given) | 49.1 nM
18 | N#CC(c1ccc(F)cc1)c1cccc(C(F)(F)F)n1 (stereo not given) | < 3 nM
19 | N#CC(c1ccc(Cl)cc1)c1cccc(C(F)(F)F)n1 (stereo not given) | 23.6 nM
20 | N#CC(c1ccc(Cl)cc1)N1CCCC1 (stereo not given) | 786 nM
21 | N#CC(c1ccc(Cl)cc1)c1ccccn1 (stereo not given) | 212 nM
22 | CCCCC(c1ccc(Cl)cc1)c1nn[nH]n1 (stereo not given) | 3530 nM

same assay, conditions: purified PvdQ, 4-MU laurate hydrolysis fluorescence; at 19.5 µM (top of the series)

Row | Structure (SMILES) | activity change, negative = inhibition
23 | CCCCC(C#N)c1ccccn1 (stereo not given) | inactive
24 | COCCNC(C#N)c1ccc(Cl)cc1 (stereo not given) | inactive
25 | Clc1ccc(C(c2cccc(Cl)n2)c2nn[nH]n2)cc1 (stereo not given) | inactive
